Experimental data taken from ChEMBL document CHEMBL1124542, “Cholecystokinin antagonists. Synthesis and biological evaluation of 3-substituted benzolactams” (J Med Chem, 1989).

What was measured:
[1] = target: T1, Cholecystokinin receptor (Rattus norvegicus, UniProt P30551+P30553); test: Half-maximal inhibition of binding of [125I]CCK-8 to Cholecystokinin receptor in rat pancreatic tissue
T1 sequence (P30551 whole entry): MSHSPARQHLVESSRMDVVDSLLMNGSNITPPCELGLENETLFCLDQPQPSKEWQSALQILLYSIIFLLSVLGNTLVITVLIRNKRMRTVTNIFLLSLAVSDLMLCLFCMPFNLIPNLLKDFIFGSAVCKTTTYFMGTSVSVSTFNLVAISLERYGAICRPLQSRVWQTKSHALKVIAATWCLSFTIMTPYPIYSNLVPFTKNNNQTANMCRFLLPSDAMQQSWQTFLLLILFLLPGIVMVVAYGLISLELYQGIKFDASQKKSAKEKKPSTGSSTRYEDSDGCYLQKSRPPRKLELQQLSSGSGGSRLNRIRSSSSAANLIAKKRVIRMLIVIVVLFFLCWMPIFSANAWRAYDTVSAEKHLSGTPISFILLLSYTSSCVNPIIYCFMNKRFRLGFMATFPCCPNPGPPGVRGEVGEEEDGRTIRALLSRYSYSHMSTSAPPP
T1 sequence (P30553 whole entry): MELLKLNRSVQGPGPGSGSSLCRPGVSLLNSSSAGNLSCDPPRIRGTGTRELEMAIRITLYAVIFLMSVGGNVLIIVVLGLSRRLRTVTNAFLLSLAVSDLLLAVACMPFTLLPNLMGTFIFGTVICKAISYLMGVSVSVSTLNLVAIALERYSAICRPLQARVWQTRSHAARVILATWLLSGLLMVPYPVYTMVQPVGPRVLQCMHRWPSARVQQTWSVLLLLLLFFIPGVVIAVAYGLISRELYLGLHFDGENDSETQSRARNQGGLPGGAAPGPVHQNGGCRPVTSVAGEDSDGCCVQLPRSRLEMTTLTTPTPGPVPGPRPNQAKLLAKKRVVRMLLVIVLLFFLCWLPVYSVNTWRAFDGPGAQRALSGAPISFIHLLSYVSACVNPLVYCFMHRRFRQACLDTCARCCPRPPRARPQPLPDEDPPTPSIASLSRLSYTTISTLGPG

[2] = target: T1, Cholecystokinin receptor; test: Inhibition of [125I]-CCK-8 binding to CCK receptors in rat pancreatic tissue
[3] = tested on: Mus musculus; test: Dose rquired to inhibit CCK-induced gastric emptying in mice p.o.; format: functional; details: Stomach, po
Outline: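 Antagonism of CCK-8-induced inhibition of gastric emptying, with gastric emptying followed using a charcoal meal. Test agents were given orally, and the ED50 was taken as the oral dose (mg/kg) that antagonized the CCK-8 effect.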

| IC50 [1] [µM] | IC50 [2] [µM] | Compound | ED50 [3] [mg/kg] |
| --- | --- | --- | --- |
| 50 | – | CN(C)c1ccc(C(=O)NC2CCc3ccccc3N(CC(=O)OC(C)(C)C)C2=O)cc1 (configuration not stated) | – |
| – | 0.003 | CC(C)(C)OC(=O)CN1C(=O)[C@H](NC(=O)c2cc3ccccc3[nH]2)CCc2ccccc21 | – |
| – | 2 | CC(C)(C)OC(=O)CN1C(=O)C(NC(=O)CCc2c[nH]c3ccccc23)CCc2ccccc21 (configuration not stated) | – |
| 2.3 | – | O=C(O)CN1C(=O)C(NC(=O)c2ccc3ccccc3c2)CCc2ccccc21 (configuration not stated) | – |
| 6.8 | – | CN1C(=O)C(NC(=O)c2ccc3ccccc3c2)CCc2ccccc21 (configuration not stated) | – |
| – | 0.11 | CCOC(=O)CN1C(=O)C(NC(=O)c2cc3ccccc3[nH]2)CCc2ccccc21 (configuration not stated) | – |
| – | 0.028 | CC(C)(C)OC(=O)CN1C(=O)C(NC(=O)c2ccc(Cl)c(Cl)c2)CCc2ccccc21 (configuration not stated) | – |
| 2.7 | – | CC(C)(C)OC(=O)CN1C(=O)C(NC(=O)Cc2ccc3ccccc3c2)CCc2ccccc21 (configuration not stated) | – |
| – | 0.0042 | CC(C)(C)OC(=O)CN1C(=O)[C@H](NC(=O)c2ccc3ccccc3c2)CCc2ccccc21 | 6.8 |
| – | 0.06 | CC(C)(C)OC(=O)CN1C(=O)C(NC(=O)c2cc3ccccc3[nH]2)CCCc2ccccc21 (configuration not stated) | – |
| 0.004 | – | CC(C)(C)OC(=O)CN1C(=O)C(NCc2ccc3ccccc3c2)CCc2ccccc21 (configuration not stated) | – |
| 2.1 | – | CC(C)(C)OC(=O)CN1C(=O)C(NC(=O)c2ccccc2)CCc2ccccc21 (configuration not stated) | – |
| – | 0.035 | O=C(NC1CCc2ccccc2N(Cc2ccccc2)C1=O)c1cc2ccccc2[nH]1 (configuration not stated) | – |
| – | 0.2 | CC(C)(C)OC(=O)CN1C(=O)C(NC(=O)c2cc3ccccc3[nH]2)Cc2ccccc21 (configuration not stated) | – |
| – | 0.13 | CC(C)(C)OC(=O)CN1C(=O)C(NC(=O)c2ccc(Cl)cc2)CCc2ccccc21 (configuration not stated) | – |
| 0.0075 | – | CC(C)(C)OC(=O)CN1C(=O)C(NC(=O)c2ccc3ccccc3c2)CCc2ccccc21 (configuration not stated) | – |
| – | 0.2 | CC(C)(C)OC(=O)CN1C(=O)[C@@H](NC(=O)c2cc3ccccc3[nH]2)CCc2ccccc21 | – |
| – | 0.007 | CC(C)(C)OC(=O)CN1C(=O)C(NC(=O)c2cc3ccccc3[nH]2)CCc2ccccc21 (configuration not stated) | 2.6 |
| – | 100 | CC(C)(C)OC(=O)CN1C(=O)C(N)CCc2ccccc21 (configuration not stated) | – |
| – | – | CN1C(=O)[C@@H](NC(=O)c2cc3ccccc3[nH]2)N=C(c2ccccc2)c2ccccc21 [DEVAZEPIDE] | 0.04 |
